# Measured values pooled from the literature.
# Lines come from different studies, so protocols differ.
# STK38L: Serine/threonine-protein kinase 38-like (STK38L, Homo sapiens, UniProt Q9Y2H1)
Compound,target,assay,test system,setting,measurement,result
COc1cc(Nc2ncc(F)c(Nc3ccc4c(n3)NC(=O)C(C)(C)O4)n2)cc(OC)c1OC,STK38L,binding,,10 µM,inhibition,48%
CCSC(=O)N1CCCCCC1,"Aldehyde dehydrogenase, mitochondrial (ALDH2, Homo sapiens, UniProt P05091)","enzyme activity, inhibitor",,,kinact/KI,76 M⁻¹ s⁻¹
Nc1ncc(-c2nc(N3CCOCC3)nc(N3CCOCC3)n2)c(C(F)F)n1,"Calcium/calmodulin-dependent protein kinase type II subunit gamma (CAMK2G, Homo sapiens, UniProt Q13555)","binding, competition with immobilised ligand",,10 µM,remaining binding,73%
CCCCCCCCCCCCCC(=O)O[C@@H]1[C@@H](C)[C@@]2(O)[C@@H](C=C(CO)C[C@]3(O)C(=O)C(C)=C[C@@H]23)[C@@H]2C(C)(C)[C@]12OC(C)=O,"Adenosine receptor A2b (Adora2b, Rattus norvegicus, UniProt P29276)","cAMP, agonist",H9c2,,Emax,19.6%
C#Cc1n[nH]c2c(-c3cn([C@@H](C)c4ccccc4)c(=O)[nH]c3=O)cc(F)cc12,"Serine/threonine-protein kinase Sgk1 (SGK1, Homo sapiens, UniProt O00141)","enzyme activity, inhibitor",,0.1 µM,inhibition,-1.8%
CCN(CC)CCCC[C@H](NC(=O)[C@H](CC(C)C)NC(=O)[C@H](C)NC(=O)[C@H](Cc1ccccc1)NC(=O)c1ccc(C(C)(C)C)cc1)C(=O)N[C@@H](CO)C(=O)OC,"Bromodomain-containing protein 2, BD1 (BRD2, Homo sapiens, UniProt P25440)","thermal stability, DSF",,25 µM,ΔTm,0.19 °C
C#Cc1n[nH]c2c(-c3cn([C@@H](C)c4ccccn4)c(=O)[nH]c3=O)cc(F)cc12,"Serine/threonine-protein kinase PAK 4 (PAK4, Homo sapiens, UniProt O96013)","enzyme activity, inhibitor",,0.1 µM,inhibition,0.2%
Cn1c(=O)n(CCC(C)(C)O)c2cc(Nc3nc(N4CCCC(CO)C4)ncc3Cl)ccc21 (centres unmarked),"B-cell lymphoma 6 protein (BCL6, Homo sapiens, UniProt P41182)","protein level, degrader",SU-DHL-4,,Dmax,~60%
Cc1nn(C)cc1-c1nc2c(N3CCN(Cc4ccc(Cl)cc4)CC3)c(Cl)cnc2[nH]1,"Receptor tyrosine-protein kinase erbB-3 (ERBB3, Homo sapiens, UniProt P21860)","binding, competition with immobilised ligand",,1 µM,remaining binding,95%
C[C@H](C(=O)N[C@H]1COc2ccccc2[C@@H]1S(C)(=O)=O)c1ccc(F)cc1,"Beta-3 adrenergic receptor (ADRB3, Homo sapiens, UniProt P13945)",cell-free assay,,10 µM,inhibition,-12%
COc1ncccc1-c1cnn2ccc(N3CCN(C(=O)OC(C)C)CC3)nc12,STK38L,"binding, competition with immobilised ligand",,1 µM,remaining binding,100%
